The source of these data is ChEMBL document CHEMBL4350954, “Identification of Thienopyrimidine Scaffold as an Inhibitor of the ABC Transport Protein ABCC1 (MRP1) and Related Transporters Using a Combined Virtual Screening Approach” (J Med Chem, 2019).

Data set [1] deals with T1, Multidrug resistance-associated protein 1 (Homo sapiens, UniProt P33527). The experiment in a line: Reversal of ABCC1 (unknown origin)-mediated multidrug resistance in MDCK2 cells co-expressing MRP1 (unknown origin) assessed as resistance factor by measuring [GI50(resistant cell line without or with compound)/ GI50(sensitive cell line)] at 0.5 uM incubated for 72 hrs by MTT assay (reference value: 7). Format: cell-based.
T1 sequence (P33527 whole entry): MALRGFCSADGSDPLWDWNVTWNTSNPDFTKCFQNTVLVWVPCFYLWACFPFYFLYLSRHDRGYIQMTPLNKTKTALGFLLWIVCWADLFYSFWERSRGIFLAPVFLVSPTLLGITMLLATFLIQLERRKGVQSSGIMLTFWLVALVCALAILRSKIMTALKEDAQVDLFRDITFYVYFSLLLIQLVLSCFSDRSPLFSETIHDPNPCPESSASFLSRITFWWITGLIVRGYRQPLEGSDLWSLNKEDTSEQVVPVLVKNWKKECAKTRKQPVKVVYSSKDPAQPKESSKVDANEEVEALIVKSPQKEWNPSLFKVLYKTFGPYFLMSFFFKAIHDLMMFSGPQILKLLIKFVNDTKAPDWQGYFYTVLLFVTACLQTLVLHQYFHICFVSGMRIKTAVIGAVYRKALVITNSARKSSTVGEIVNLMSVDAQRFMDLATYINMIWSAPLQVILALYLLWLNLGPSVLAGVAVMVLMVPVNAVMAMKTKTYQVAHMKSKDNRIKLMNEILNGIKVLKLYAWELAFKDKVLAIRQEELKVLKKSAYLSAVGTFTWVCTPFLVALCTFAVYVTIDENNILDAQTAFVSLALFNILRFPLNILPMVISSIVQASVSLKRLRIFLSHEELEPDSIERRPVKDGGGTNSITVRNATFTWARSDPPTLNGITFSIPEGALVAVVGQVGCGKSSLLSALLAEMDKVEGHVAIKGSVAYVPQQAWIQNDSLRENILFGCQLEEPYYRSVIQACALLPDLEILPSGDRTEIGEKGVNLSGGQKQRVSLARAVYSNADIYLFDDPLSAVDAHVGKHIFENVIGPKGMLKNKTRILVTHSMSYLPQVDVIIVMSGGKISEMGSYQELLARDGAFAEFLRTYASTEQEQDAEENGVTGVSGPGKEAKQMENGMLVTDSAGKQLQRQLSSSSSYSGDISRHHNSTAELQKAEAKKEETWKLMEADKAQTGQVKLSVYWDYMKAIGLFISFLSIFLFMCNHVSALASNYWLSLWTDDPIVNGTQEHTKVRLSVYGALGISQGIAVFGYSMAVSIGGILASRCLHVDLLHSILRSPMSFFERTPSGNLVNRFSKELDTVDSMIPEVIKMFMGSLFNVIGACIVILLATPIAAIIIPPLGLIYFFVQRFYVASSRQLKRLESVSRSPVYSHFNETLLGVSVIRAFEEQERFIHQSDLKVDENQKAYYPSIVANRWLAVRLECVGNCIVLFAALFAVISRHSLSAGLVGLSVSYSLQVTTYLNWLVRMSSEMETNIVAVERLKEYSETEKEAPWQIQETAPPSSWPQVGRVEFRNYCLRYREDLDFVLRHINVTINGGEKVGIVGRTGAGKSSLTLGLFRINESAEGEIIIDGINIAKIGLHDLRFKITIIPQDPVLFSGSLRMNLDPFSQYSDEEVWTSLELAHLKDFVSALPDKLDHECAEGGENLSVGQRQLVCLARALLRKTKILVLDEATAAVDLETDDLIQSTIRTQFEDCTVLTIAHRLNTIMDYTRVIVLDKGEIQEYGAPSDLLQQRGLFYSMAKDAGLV

In data set [2] the target is ABCB1 (P-gp) (Homo sapiens, UniProt P08183). The experiment in a line: Inhibition of ABCB1 in human A2780/ADR cells at 10 uM preincubated for 30 mins followed by calcein AM addition and measured at 60 secs time interval by fluorescence assay relative to cyclosporine A. Particulars: probe calcein AM; call rule not given here. Type of data set: cell-based.
Sequence of ABCB1 (P-gp) (Homo sapiens, UniProt P08183) (P08183 whole entry): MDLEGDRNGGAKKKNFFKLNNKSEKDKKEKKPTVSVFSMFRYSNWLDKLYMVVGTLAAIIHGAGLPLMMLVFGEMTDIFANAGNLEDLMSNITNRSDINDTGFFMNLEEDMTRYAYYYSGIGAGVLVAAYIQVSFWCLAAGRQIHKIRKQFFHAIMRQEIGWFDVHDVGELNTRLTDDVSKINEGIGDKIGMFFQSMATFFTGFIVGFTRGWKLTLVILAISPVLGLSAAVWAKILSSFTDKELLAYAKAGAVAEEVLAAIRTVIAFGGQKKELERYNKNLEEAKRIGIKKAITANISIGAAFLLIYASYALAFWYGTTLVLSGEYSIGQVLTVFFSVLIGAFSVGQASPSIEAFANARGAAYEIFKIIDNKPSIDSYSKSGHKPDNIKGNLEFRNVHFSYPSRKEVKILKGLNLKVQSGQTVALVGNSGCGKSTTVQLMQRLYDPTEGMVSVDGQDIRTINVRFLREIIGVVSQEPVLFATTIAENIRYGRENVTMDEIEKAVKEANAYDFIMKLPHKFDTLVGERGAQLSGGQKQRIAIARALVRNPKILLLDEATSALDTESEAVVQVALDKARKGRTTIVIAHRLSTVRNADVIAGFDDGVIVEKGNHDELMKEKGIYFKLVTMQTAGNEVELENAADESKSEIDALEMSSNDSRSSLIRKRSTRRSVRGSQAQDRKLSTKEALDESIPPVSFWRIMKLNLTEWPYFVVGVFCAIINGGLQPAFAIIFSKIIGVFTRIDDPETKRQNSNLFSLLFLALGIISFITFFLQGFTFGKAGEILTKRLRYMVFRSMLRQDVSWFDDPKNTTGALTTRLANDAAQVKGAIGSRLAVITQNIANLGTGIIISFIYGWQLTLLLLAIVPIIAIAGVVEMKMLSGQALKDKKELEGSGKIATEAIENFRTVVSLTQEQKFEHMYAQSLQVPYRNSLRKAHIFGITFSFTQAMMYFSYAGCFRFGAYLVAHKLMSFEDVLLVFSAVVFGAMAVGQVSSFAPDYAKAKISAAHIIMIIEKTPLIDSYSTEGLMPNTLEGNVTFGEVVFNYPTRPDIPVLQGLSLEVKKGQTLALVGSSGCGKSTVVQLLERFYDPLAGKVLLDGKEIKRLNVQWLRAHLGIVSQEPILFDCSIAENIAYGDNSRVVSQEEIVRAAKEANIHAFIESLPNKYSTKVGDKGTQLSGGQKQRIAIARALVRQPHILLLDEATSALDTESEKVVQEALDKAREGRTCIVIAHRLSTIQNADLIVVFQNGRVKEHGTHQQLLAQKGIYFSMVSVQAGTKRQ
Data set [3] concerns the target T2, Broad substrate specificity ATP-binding cassette transporter ABCG2 (Homo sapiens, UniProt Q9UNQ0).
T2 sequence (Q9UNQ0 whole entry): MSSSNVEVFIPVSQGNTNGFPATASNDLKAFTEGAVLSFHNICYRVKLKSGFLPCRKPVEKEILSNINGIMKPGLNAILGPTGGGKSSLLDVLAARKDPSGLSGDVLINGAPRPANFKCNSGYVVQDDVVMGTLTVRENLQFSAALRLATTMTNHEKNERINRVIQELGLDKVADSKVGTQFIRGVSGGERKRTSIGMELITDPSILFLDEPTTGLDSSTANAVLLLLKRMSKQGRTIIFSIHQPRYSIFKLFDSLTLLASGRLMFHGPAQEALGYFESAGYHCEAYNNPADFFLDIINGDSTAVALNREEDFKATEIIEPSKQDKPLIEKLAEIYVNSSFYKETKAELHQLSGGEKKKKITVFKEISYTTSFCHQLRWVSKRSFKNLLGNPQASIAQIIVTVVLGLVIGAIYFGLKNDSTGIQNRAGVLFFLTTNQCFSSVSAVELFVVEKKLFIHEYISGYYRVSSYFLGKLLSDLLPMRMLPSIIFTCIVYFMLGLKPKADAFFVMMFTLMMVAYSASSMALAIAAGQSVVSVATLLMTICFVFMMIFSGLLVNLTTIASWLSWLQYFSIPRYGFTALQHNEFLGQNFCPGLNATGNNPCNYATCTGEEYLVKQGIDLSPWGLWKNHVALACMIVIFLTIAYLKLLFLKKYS
Put plainly: Reversal of ABCG2-mediated multidrug resistance in human MCF-7/MX cells assessed as resistance factor by measuring [GI50(resistant cell line without or with compound)/ GI50(sensitive cell line)] incubated for 72 hrs by MTT assay (reference value: 789).

Data set [4] addresses ATP-dependent translocase ABCB1 (Homo sapiens, UniProt P08183). The experiment in a line: Reversal of ABCB1-mediated multidrug resistance in human A2780/ADR cells assessed as resistance factor by measuring [GI50(resistant cell line without or with compound)/ GI50(sensitive cell line)] at 0.5 uM incubated for 72 hrs by MTT assay (reference value: 49). Format: cell-based. The essentials:
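MDR reversal assay with daunorubicin at 10 nM–10 µM, alone or with test compound at 0.5, 1, 5 or 10 µM. Resistant cells were ABCB1-overexpressing A2780/ADR or MDCK II MDR1, with sensitive A2780 or MDCK II cells as comparators. Resistance factor = resistant GI50 / sensitive GI50. EC50 was derived from resistance factors versus modulator concentration. Values are from ≥3 experiments in duplicate ± SEM.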
Background: Tetrazolium dyes change colour on reduction, which living cells bring about.

For data set [5], the system named is ABCB1 (P-gp). The experiment in a line: Therapeutic index, ratio of GI50 for human A2780/ADR cells to IC50 for ABCB1 in human A2780/ADR cells. Type of data set: toxicity, cell-based. Particulars: read-out: TI. The essentials:
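Therapeutic ratio = GI50 from the MTT cytotoxicity assay / IC50 from the inhibition assay in the same cell line. The cell lines were H69AR (calcein AM, ABCC1), A2780/ADR (calcein AM, ABCB1) and MDCK II BCRP (pheophorbide A, ABCG2).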

Data set [6] can be described thus: Growth inhibition of human A2780/ADR cells incubated for 72 hrs by MTT assay. Format: cell-based. The essentials:
(§1)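 MTT-based cytotoxicity assay giving GI50 of the compound alone in each listed parental, selected or transfected cell line.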

For data set [7], the target named is T1, Multidrug resistance-associated protein 1. Put plainly: Inhibition of ABCC1 in human H69AR cells preincubated for 30 mins followed by calcein-AM addition measured at 60 secs time interval by fluorescence assay. Format: cell-based. The essentials:
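Calcein AM accumulation assay in H69AR small-cell lung cancer cells, which express only ABCC1. Inhibited efflux lets calcein AM build up intracellularly, where esterases cleave it to fluorescent calcein. The screen used 10 µM, scaled to a standard ABCC1 inhibitor at 10 µM as 100%. Hits reaching ≥20% inhibition (+SEM) went on to IC50 curves, constrained to that 100% maximum. Values are means of ≥3 independent experiments in duplicate ± SEM.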

For the next data set, the target named is T3, ABCG2 (BCRP) (Homo sapiens, UniProt Q9UNQ0).
T3 sequence (Q9UNQ0 whole entry): T2 sequence (Q9UNQ0 whole entry)
Put plainly: Inhibition of ABCG2 (unknown origin) expressed in MDCK2 cells co-expressing BCRP (unknown origin) assessed as effect on pheophorbide A accumulation at 10 uM pre-incubated for 20 mins followed by pheophorbide A addition and measured after 120 mins by flow cytometric analysis relative to Ko143. Type of data set: cell-based. Particulars: probe pheophorbide A. The method in brief: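 Pheophorbide A accumulation assay in ABCG2-transfected MDCK II BCRP cells. Ko143 at 10 µM set 100% and no compound set 0%. Screening was at 10 µM; compounds reaching >20% (+SEM) got IC50 curves constrained to the Ko143 maximum at 10 µM. Values are reported as mean ± SEM.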
(Flow cytometry measures light scatter and fluorescence of single cells or particles in a stream.)

A short description of data set [8]: Growth inhibition of human H69AR cells incubated for 72 hrs by MTT assay. The method in brief: as §1
For data set [9], the target named is T1, Multidrug resistance-associated protein 1. The experiment in a line: Competitive inhibition of ABCC1-mediated calcein-AM transport in human H69AR cells at 0.316 to 1.78 uM by Lineweaver-Burk plot analysis. Format: cell-based. The method in brief:
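Kinetic study of calcein AM transport by Lineweaver-Burk analysis. ABCC1 was studied in H69AR cells with calcein AM at 0.25, 0.3, 0.45, 0.6 and 0.8 µM and inhibitor at 0.316, 0.562, 1.00 and 1.78 µM plus a zero control. ABCB1 was studied in A2780/ADR cells with calcein AM at 0.2–0.8 µM and inhibitor at 0.056, 0.100, 0.178 and 0.316 µM plus a zero control.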

Sequence of ATP-dependent translocase ABCB1 (P08183 whole entry): as the sequence (P08183 whole entry) above

As to `CC1CCc2c(sc3nc(-c4cccnc4)nc(N4CCN(C(C(N)=O)c5ccccc5)CC4)c23)C1` (stereo not given), the RatioGI50 in data set [1] came out at 4.7; in [3] it was 53; in [4], 32. Besides, the inhibition (as a rule, the drop in the measured response relative to a control, in per cent) at 1 min, 10 µM on ABCB1 (P-gp) [2] is at least 20%. Moreover, the selectivity ratio with ABCB1 (P-gp) [5] was determined as 14.9. Also, the 50% growth inhibitory concentration (GI50) – broadly, the concentration at which growth is held to half of that of the control – at 72 h in data set [6] is 25.8 µM; in data set [8], 56.9 µM. In data set [7], the IC50 (in general, the point on the concentration scale where inhibition reaches its midpoint) is 5.04 µM. Further, the inhibition at 2 h, 10 µM at ABCG2 (BCRP) is at least 20%. In data set [9], the “inhibition (INH)” value is reported as “Active”.
